Read-outs that look alike come from different tables or passages of the source.
Legend:
[1] = Microsomal stability in human liver microsomes; type: in vitro ADME; conditions: for microsomal CLint at 1 μmol/L: human, liver microsomes, pH 7.4
Method in brief: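 Human liver microsomes (0.5 mg/mL protein) in 0.1 mol/L potassium phosphate, pH 7.4, 37 °C, with 1 mmol/L NADPH and 1 mmol/L MgCl₂, or without NADPH. Test compound at 1 µmol/L final. For CYP3A inhibition, cobicistat was pre-incubated 5 min before the compound. Sampled at 0–60 min and quenched with acidified acetonitrile. LC/MS/MS gave t1/2 and CLint; at least duplicate.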

[2] = Microsomal stability in CD-1 mice liver microsomes; type: in vitro ADME; conditions: for microsomal CLint at 1 μmol/L: CD-1, mouse, liver microsomes, pH 7.4
Method in brief: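 Mouse liver microsomes (0.5 mg/mL protein, final) in 0.1 mol/L potassium phosphate, pH 7.4, 37 °C, with 1 mmol/L NADPH and 1 mmol/L MgCl₂. Started by adding test compound (1 µmol/L final). A no-NADPH control was run in parallel. Sampled at 0, 5, 15, 30 and 60 min and quenched in acidified acetonitrile. LC/MS/MS gave t1/2 and CLint. At least duplicate independent assays.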

[3] = Plasma stability in human plasma; type: in vitro ADME; conditions: 1 μmol/L, 80% plasma, 37 °C
Method in brief: (§1)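 Test compound (1 µmol/L final) incubated in duplicate in pooled plasma diluted to 80% in 0.1 mol/L potassium phosphate, pH 7.4, at 37 °C. Aliquots taken at 0, 1, 3, 6 and 24 h, quenched with acetonitrile containing 0.1% formic acid, and centrifuged. Supernatant analysed by LC/MS/MS to derive plasma t1/2.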

[4] = Plasma stability in CD-1 mouse plasma; type: in vitro ADME, CD-1 mice
Method in brief: as §1

[5] = Pharmacokinetics and oral bioavailability of GS-441524 in CD-1 mice; type: in vivo
[6] = Tissue distribution of GS-441524 and GS-443902 in CD-1 mice after oral dosing; type: in vivo; conditions: 20 mg/kg oral dose
[7] = tested on: SARS-CoV-2; conditions: Calu-3 2B4 cells, cited from earlier work
[8] = tested on: SARS-CoV-2; conditions: Vero E6 cells, cited from earlier work
[9] = tested on: SARS-CoV-2; conditions: read-out: EC50 against SARS-CoV-2; A549-hACE2 cells; cited from earlier work
[10] = tested on: major CYP enzymes including 1A1, 1A2, 2B6, 2C8, 2C9, 2C19, 2D6, 3A4, or 3A5; conditions: cited from earlier work
[11] = human, after iv infusion of RDV, phase I; cited from earlier work
[12] = tested on: CYP 2C8, 2D6 and 3A4; conditions: cited from earlier work
[13] = tested on: P-glycoprotein (P-gp); conditions: cited from earlier work
[14] = male, CD-1, mouse, plasma, iv, 5 mg/kg
[15] = male, CD-1, mouse, plasma, po, 10 mg/kg
[16] = read-out: EC50 against SARS-CoV-2
[17] = read-out: EC90 against SARS-CoV-2

Compound: N#C[C@@]1(c2ccc3c(N)ncnn23)O[C@H](CO)[C@@H](O)[C@H]1O [GS-441524]
- microsomal CLint at 1 μmol/L [1]: 1.9 ± 0.1 µL/min/mg
- Remaining percentage at 60 min in HLMs ([1]; with NADPH, 60 min): over 91%
- microsomal CLint at 1 μmol/L [2]: 1.7 ± 0.4 µL/min/mg
- Remaining percentage at 60 min in MLMs ([2]; with NADPH, 60 min): over 91%
- Plasma stability t1/2 Human [3]: >24 h
- Plasma stability t1/2 Mouse ([4]; 1 μmol/L, 80% CD-1 mouse plasma, 37 °C): >24 h
- MRT [5, 14]: 1.7 h
- Tmax [5, 14]: 0.083 h
- Vd [5, 14]: 4.2 L/kg
- clearance [5, 14]: 20 mL/min/kg
- half-life [5, 14]: 2.5 h
- AUC ([5]; male, CD-1, mouse, plasma, iv, 5 mg/kg, AUC0‒t, iv 5 mg/kg, CD-1 mice): 14.8 µM·h
- AUC ([5]; male, CD-1, mouse, plasma, iv, 5 mg/kg, AUC0‒∞, iv 5 mg/kg, CD-1 mice): 14.8 µM·h
- Cmax ([5]; male, CD-1, mouse, plasma, iv, 5 mg/kg, Cmax, iv 5 mg/kg, CD-1 mice): 11.6 µM
- MRT [5, 15]: 4.2 h
- Tmax [5, 15]: 1 h
- half-life [5, 15]: 2.9 h
- AUC ([5]; male, CD-1, mouse, plasma, po, 10 mg/kg, AUC0‒t, po 10 mg/kg, CD-1 mice): 16.8 µM·h
- AUC ([5]; male, CD-1, mouse, plasma, po, 10 mg/kg, AUC0‒∞, po 10 mg/kg, CD-1 mice): 16.8 µM·h
- CL (clearance) ([5]; po 10 mg/kg, CD-1 mice): 33.3 mL/min/kg
- V (volume of distribution) ([5]; po 10 mg/kg, CD-1 mice): 8.4 L/kg
- Plasma level from 0.25 to 2 h ([5]; po 10 mg/kg, CD-1 mice, 0.25 to 2 h): > 2 µM
- Cmax ([5]; po 10 mg/kg, CD-1 mice, plasma, 10 mg/kg): 3.28 µM
- Concentration in lung within the first 4 h ([6]; lung): ≥ 2.2 µM
- Concentration in plasma within the first 4 h ([6]; plasma): ≥ 2.2 µM
- EC50 [7, 16]: 620 nM
- EC90 [7, 17]: 1340 nM
- EC50 [8, 16]: 470 nM
- EC90 [8, 17]: 710 nM
- EC50 [9]: 870 nM
- Substrate of major CYP enzymes [10]: not a substrate

Compound: CCC(CC)COC(=O)[C@H](C)N[P@](=O)(OC[C@H]1O[C@@](C#N)(c2ccc3c(N)ncnn23)[C@H](O)[C@@H]1O)Oc1ccccc1 [RDV, Remdesivir]
- Remaining percentage of intact RDV at 60 min with NADPH/Cobi ([1]; HLMs, with NADPH/Cobi, 60 min): 38.5%
- Remaining percentage of intact RDV at 60 min without NADPH ([1]; HLMs, without NADPH, 60 min): 26.1%
- microsomal CLint at 1 μmol/L [1]: 1260 ± 68.6 µL/min/mg
- microsomal CLint at 1 μmol/L [2]: 1680 ± 130 µL/min/mg
- Microsomal stability MLMs t1/2 ([2]; with cofactor NADPH, 1 μmol/L compound, 0.5 mg/mL microsomal protein): 48 ± 6 s
- half-life at 1 μmol/L ([4]; CD-1, mouse, plasma (80% in buffer), pH 7.4): < 1 min
- Stability in CD-1 mouse plasma (in words) ([4]; wild-type CD-1 mouse plasma): undetectable within seconds
- Plasma half-life (t1/2) [11]: about 1 h
- Substrate for CYP 2C8, 2D6 and 3A4 [12]: substrate
- Substrate of P-glycoprotein (P-gp) [13]: substrate

From PMC8245906 (Acta Pharmaceutica Sinica. B, 2021)
